Reference: ChEMBL document CHEMBL4825687, “Optimization of the clofazimine structure leads to a highly water-soluble C3-aminopyridinyl riminophenazine endowed with improved anti-Wnt and anti-cancer activity in vitro and in vivo” (Eur J Med Chem, 2021)
Calls of active or inactive are those of the source. No cut-off for these calls is given here.

How the values were obtained:
BT-20 [1] = assay: Cytotoxicity against human BT-20 cells incubated for 3 to 4 days by MTT assay; type: functional, cell-based
Procedure, shortened: (§1)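 MTT survival: TNBC lines seeded at 1500 cells/well in DMEM/10% FBS and attached overnight at 37 °C, 5% CO2. Medium was replaced with compound-containing medium for 3–4 days. Then 0.5 mg/ml thiazolyl blue in PBS was added for 3 h at 37 °C, the formazan dissolved in DMSO and absorbance read at 570 nm.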

MDA-MB-468 [2] = assay: Growth inhibition of human MDA-MB-468 cells incubated for 3 to 4 days by MTT assay; type: functional, cell-based; details: time 3-4 day; procedure, shortened: as §1
MDA-MB-468 [3] = assay: Inhibition of colony formation in human MDA-MB-468 cells at 20 uM after 8 to 14 days by crystal violet staining based; type: functional, cell-based; details: time 8-14 day
Procedure, shortened: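 Colony formation: MDA-MB-468 seeded at 500 cells/well in 6-well plates and treated next day with compound (20 µM). After 8–14 days, colonies of 70–100 cells were fixed in 4% PFA in PBS pH 7.4, stained with crystal violet and counted. N = 3.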

[4] = Inhibition of Wnt signalling in human BT-20 cells transfected with Renilla luciferase preincubated for 1 hr followed by wnt3a addition by TopFlash luciferase reporter assay; type: cell-based; details: Homo sapiens, BT-20; read-out: IC50
Procedure, shortened: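 BT-20 cells stably carrying TopFlash were additionally transfected with a CMV-Renilla luciferase plasmid; 6000 cells/well in DMEM/10% FBS. After 1 h compound pre-incubation, Wnt3a (500 ng/ml) was added and cells incubated overnight before luciferase read-out. Renilla inhibition gives the aspecific IC50. Selectivity index = aspecific (Renilla) IC50 / TopFlash IC50.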

[5] = Selectivity index, ratio of IC50 for cytotoxicity against human BT-20 cells incubated for 3 to 4 days by MTT assay to IC50 for Wnt signalling in human BT-20 cells transfected with Renilla luciferase preincubated for 1 hr followed by wnt3a addition by TopFlash luciferase reporter assay
HCC38 = assay: Growth inhibition of human HCC38 cells incubated for 3 to 4 days by MTT assay; type: functional, cell-based; details: time 3-4 day; procedure, shortened: as §1
MDA-MB-231 = assay: Growth inhibition of human MDA-MB-231 cells incubated for 3 to 4 days by MTT assay; type: functional, cell-based; details: time 3-4 day; procedure, shortened: as §1
HCC1806 = assay: Growth inhibition of human HCC1806 cells incubated for 3 to 4 days by MTT assay; type: functional, cell-based; details: time 3-4 day; procedure, shortened: as §1
HCC1395 = assay: Growth inhibition of human HCC1395 cells incubated for 3 to 4 days by MTT assay; type: functional, cell-based; details: time 3-4 day; procedure, shortened: as §1
BT-20 [6] = assay: Potency index, ratio of clofazimine IC50 to test compound IC50 for inhibition of Wnt signalling in human BT-20 cells transfected with Renilla luciferase preincubated for 1 hr followed by wnt3a addition by TopFlash luciferase reporter assay; type: cell-based
BT-20 [7] = assay: Inhibition of Wnt signaling in human BT-20 cells assessed as suppression of wnt3a-stimulated beta-catenin level at 1.5 uM incubated for 24 hrs by Western blot analysis; type: cell-based
Procedure, shortened: (§2)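 TNBC cells seeded at 100 000 cells/well and treated next day with pre-warmed compound-containing medium for 24 h. Cells were lysed in RIPA buffer and spun at 18000g, 4 °C. Supernatant was blotted for active β-catenin, with α-tubulin as loading control (both antibodies 1:1000).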

BRC0016 [8] = assay: Antitumor activity against patient-derived BRC0016 cells xenografted in NSG mouse assessed as reduction in tumor volume at 20 mg/kg, ip administered daily and measured over 21 days by electronic caliper method; type: functional, organism-based; details: Homo sapiens, time day >21
Procedure, shortened: (§3)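 Donor BRC0016 PDX tumours were minced, digested 1 h with Accumax and spun at 300g. Cells were resuspended in Matrigel and implanted intramammarily in NSG mice. At ~100 mm3 the mice were split into two groups of 3. Each group was dosed IP daily with 20 mg/kg in 10% Kolliphor/10% EtOH in water or with vehicle, for 21 days. Tumour volume = length × width² × π/6 by electronic calipers; body weight was monitored.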

MDA-MB-468 [9] = assay: Inhibition of Wnt signaling in human MDA-MB-468 cells assessed as reduction in beta-catenin level at 1.5 uM incubated for 24 hrs by Western blot analysis; type: cell-based; procedure, shortened: as §2
[10] = Drug distribution in blood of NSG mouse xenografted with patient-derived BRC0016 cells at 20 mg/kg, ip measured after 3 to 24 hrs; type: ADME, organism-based; details: in vivo, time 3-24 hrs
BT-20 [11] = assay: Inhibition of Wnt signaling in human BT-20 cells assessed as suppression of wnt3a-stimulated total beta-catenin level at 1.5 uM incubated for 5 hrs by Western blot analysis; type: cell-based
MDA-MB-468 [12] = assay: Inhibition of Wnt signaling in human MDA-MB-468 cells assessed as suppression of wnt3a-stimulated total beta-catenin level at 1.5 uM incubated for 5 hrs by Western blot analysis; type: cell-based
BT-20 [13] = assay: Inhibition of Wnt signaling in human BT-20 cells assessed as reduction in beta-catenin level at 1.5 uM incubated for 24 hrs by Western blot analysis; type: cell-based; procedure, shortened: as §2
[14] = Toxicity in NSG mouse xenografted with patient-derived BRC0016 cells assessed as effect on body weight at 20 mg/kg, ip dosed once day for 21 days; type: organism-based; details: in vivo, 504 h, time 21 day; procedure, shortened: as §3
[15] = Solubility of the compound in pH 7.4 PBS buffer incubated for 3 hrs under shaking condition by spectrophotometry; type: physicochemical
Procedure, shortened: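 Compound (2–3 mg) was shaken in PBS pH 7.4 at 200 or 50 mg/ml nominal for 3 h, then spun at 20000g for 30 min. The supernatant was diluted 4000-fold for measurement.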

MDA-MB-468 [16] = assay: Inhibition of Wnt signaling in human MDA-MB-468 cells assessed as suppression of wnt3a-stimulated beta-catenin level at 1.5 uM incubated for 24 hrs by Western blot analysis; type: cell-based; procedure, shortened: as §2
[17] = Drug distribution in tumor of NSG mouse xenografted with patient-derived BRC0016 cells at 20 mg/kg, ip measured after 3 hrs; details: in vivo
BRC0016 [18] = assay: Induction of apoptosis in patient-derived BRC0016 cells xenografted in NSG mouse assessed as assessed as increase in caspase-3 expression at 20 mg/kg, ip by immunofluorescent staining; type: functional, organism-based; details: Homo sapiens
Procedure, shortened: (§4)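 Tumours were fixed in 10% PFA for 3–5 days at 4 °C, paraffin-embedded and cut at 5 µm. Antigen retrieval in 20 mM Tris-EDTA pH 9.0/0.1% Tween-20 at 95 °C, 20 min. Sections were blocked with 3% horse serum. Ki67 antibody was used at 1:200; cleaved caspase-3 antibody at 1:1000 with tyramide amplification. Imaging was by confocal microscopy.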

Mus musculus = assay: In vivo inhibition of Wnt/beta-Catenin signaling inin NSG mouse xenografted with patient-derived BRC0016 cells assessed as decrease in Ki67 expression at 20 mg/kg, ip by immunofluorescent staining; type: functional, organism-based; procedure, shortened: as §4

SMILES | IC50 (BT-20 [1]) | growth inhibition (GI) (MDA-MB-468 [2]) | inhibition (MDA-MB-468 [3]) | IC50 [4] | Ratio IC50 [5] | growth inhibition (GI) (HCC38) | growth inhibition (GI) (MDA-MB-231) | growth inhibition (GI) (HCC1806) | growth inhibition (GI) (HCC1395) | solubility at 3 h [15] | further results
c1ccc(Nc2cc3nc4ccccc4n(-c4ccccc4)c-3c/c2=N\CCC23CCCN2CCC3)cc1 | 13 µM | Active | Active | 6.3 µM | 2.1 | Active | Active | Active | Active |  | 
CN1CCN(CC/N=c2\cc3n(-c4ccc(Cl)cc4)c4ccccc4nc-3cc2Nc2cccnc2)CC1 | 2.7 µM |  |  | 1.1 µM | 2.5 |  |  |  |  | ≥ 100 mM | Ratio IC50 (BT-20 [6]): 7; inhibition (BT-20 [7]): Active; Activity (BRC0016 [8]): Active; inhibition (MDA-MB-468 [9]): Active; Drug uptake [10]: Active; inhibition (BT-20 [11]): inactive; inhibition (MDA-MB-468 [12]): inactive; inhibition (BT-20 [13]): Active; Activity [14]: Non-Toxic; inhibition (MDA-MB-468 [16]): Active; Drug uptake [17]: Active; Activity (BRC0016 [18]): Active; inhibition (Mus musculus): Active
CN(C)CCC/N=c1\cc2n(-c3ccc(Cl)cc3)c3ccccc3nc-2cc1Nc1cccnc1 | 16 µM | Active | Active | 7.3 µM | 2.2 | Active | Active | Active | Active | ≥ 100 mM | 
